Screens as filed in PubChem.
FLuc stim CS – affects firefly luciferase, flagging false hits in luciferase stimulation screens; P08659; ATPlite luciferase biochemical, luminescence, 10 min; 0 = ATP-free wells, 1 = DMSO control; activation factor at 10 µM; 200,000 tested, under 10 active; AID 1027;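 active = luciferase activation factor, scaled between plate controls, of at least 2 with compound at 10 µM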
Target sequence (P08659 whole entry, looked up): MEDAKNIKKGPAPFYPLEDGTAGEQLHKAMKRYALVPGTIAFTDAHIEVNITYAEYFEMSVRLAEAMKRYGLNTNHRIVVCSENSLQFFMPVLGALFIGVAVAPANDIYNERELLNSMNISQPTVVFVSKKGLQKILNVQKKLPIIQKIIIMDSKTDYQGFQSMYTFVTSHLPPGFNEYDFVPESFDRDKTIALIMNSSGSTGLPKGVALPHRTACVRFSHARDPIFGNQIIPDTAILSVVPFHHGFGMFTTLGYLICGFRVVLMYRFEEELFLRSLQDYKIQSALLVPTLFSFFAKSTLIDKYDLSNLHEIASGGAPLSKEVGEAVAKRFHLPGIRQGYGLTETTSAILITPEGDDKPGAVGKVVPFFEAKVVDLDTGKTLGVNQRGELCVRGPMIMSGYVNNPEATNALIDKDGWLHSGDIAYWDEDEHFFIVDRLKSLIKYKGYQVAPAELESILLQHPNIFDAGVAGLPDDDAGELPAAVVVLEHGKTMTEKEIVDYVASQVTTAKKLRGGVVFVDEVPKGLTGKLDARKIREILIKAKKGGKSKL
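Assay system – cell-free luciferase reagent · Medium – PBS-based ATP solution · Dosing – test compounds dosed from 2 mM stocks in 100% DMSO · Timing – 10 min, room temperature · Technique – light output (luminescence) · Measure – luminescence gain marking luciferase activators · Controls – No-ATP low control, compound-free enzyme-plus-ATP high control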
FLuc inh counter – counter-screen for luciferase assay inhibitors: firefly luciferase inhibition; AID 1006; ATPLite firefly luciferase biochemical luminescence, 10 min; actives 1.5% (n = 200,000); inhibition, % at 10 µM;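 active = inhibition above about 50% when tested at 10 µM, limit read from the data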
STAT1 act – activators of IFN-gamma induced STAT1 signaling; NIH 3T3 STAT1-luciferase reporter, luminescence; 100% = IFN-gamma alone, no compound; activation (% of control), % at 5.5 µM; actives 2.6% (n = 200,000);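 active = activation above the screen-wide mean activation plus 3 SD, cut at about 130% in these data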;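 also: raw ratio to IFN-gamma control signal so 100% means no change and 0% no light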
NF-kB expr up – NF-kB expression increase, human neuronal cells; fold change at 12.5 µM; actives 1.6% (n = 190,000); NF-kB reporter expression; stronger effect = higher value; AID 1239; in the data active = fold change above about 3.3
APP 5'UTR act – APP 5'UTR luciferase reporter activation | SH-SY5Y APP 5'UTR luciferase reporter, luminescence; zero percent = DMSO vehicle wells | AID 1276 | activation, % at 2 µM | actives 1% (n = 190,000);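 active = activation above a set limit, based on mean plus 3 SD of controls, cut at about 140% in these data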
An asterisk follows results filed as active; nt = no result shown. Most compounds without a hit are left out; they make up all but 4.1% or so of the library.

SMILES | FLuc stim CS | FLuc inh counter | STAT1 act | NF-kB expr up | APP 5'UTR act
COC(=O)c1cccc(S(=O)(=O)N2CCCC2)c1 | 1 | -4 | 91 | 1.1 | -8
Cc1cccc2nc(CSc3ccccc3C(=O)O)cn12 | 1 | 4 | 99 | 1.1 | 4
Cc1ccc(S(=O)(=O)Oc2ccccc2/C=N/NC(N)=S)cc1 | 1 | -2 | 108 | 0.83 | -91
c1ccc(OCCSc2nnnn2C2CCCCC2)cc1 | 0.8 | 18 | 133* | nt | 142*
O=c1[nH]c2ccccc2c2nc3ccccn3c12 | 0.5 | 54* | 115 | 1.1 | 17
CCn1nnc(NC(=O)c2sc3ccccc3c2Cl)n1 | 0.3 | 67* | 121 | 2.5 | 67
O=C(c1ccco1)N1CCN(c2ncnc3c(-c4ccccc4)nsc23)CC1 | 1 | -3 | 129* | 1.8 | 58
ClC1(Cl)CC1CSc1nc2ccccc2[nH]1 (stereo unspecified) | 0.9 | 8 | 114 | 2.2 | 43
CC(=C/c1ccccc1)/C=N/NC(=O)c1ccc2nc[nH]c2c1 | 0.2 | 82* | 102 | 1.3 | -18
COc1ccccc1C(=O)NNC(=O)c1ccc(Cl)cc1 | 0.7 | 30 | 114 | 1.7 | 2
CCS(=O)(=O)N1Cc2ccccc2CC1C(=O)Nc1ccc(NC(C)=O)cc1 (stereo unspecified) | 1.1 | -9 | 107 | 0.85 | -6
O=C(Oc1ccc(Br)cc1C(=O)/C=C/c1ccccc1F)c1ccco1 | nt | nt | 101 | nt | 9
CC(C)c1ccc2c(c1)C1(NN=C(c3ccccc3)S1)C(=O)N2 (stereo unspecified) | 1 | 3 | 129* | 1.7 | 133
O=C(O)CCCC(=O)Nc1cccc(C(=O)Nc2ccccc2C(=O)O)c1 | 1 | 2 | 93 | 0.93 | -2
Cc1nnc2n(-c3ccccc3)c(=O)c3c4c(sc3n12)COC(C)(C)C4 | 1.1 | -6 | 98 | 0.98 | -6
CCN(CC)c1ccc(NC(=O)c2ccco2)cc1 | 0.2 | 83* | 127 | 5.2* | 164*
CS(=O)(=O)N1CCN(C(=O)c2cc(-c3ccccc3)nc3ccccc23)CC1 | 0.9 | 11 | 103 | 0.95 | -6
COC(=O)c1sc2ccccc2c1-n1cccc1C(=O)C(=O)Nc1ccc(F)cc1 | 1.1 | -6 | 106 | 0.84 | 8
CCOC(=O)c1cnn(Cc2ccc(C)cc2)c1N | 1.1 | -6 | 100 | 1.1 | 1
Cn1cccc1/C=N/N1CCN(c2ccccn2)CC1 | 1 | 2 | 107 | 0.97 | 10
Cc1cc(NC(=O)CN2CCCC(C)C2)no1 (stereo unspecified) | 1.1 | -5 | 105 | 1.1 | 22
O=C(Cn1cnc2ccccc2c1=O)NCc1ccc2c(c1)OCO2 | 1.1 | -6 | 101 | 1.4 | 10
CC(=O)Nc1ccc(S(=O)(=O)Nc2nc3ccccc3s2)cc1 | 1.1 | -7 | 98 | 1.1 | 16
CN1CCN(c2ccc(C(=O)c3ccc(F)cc3)cc2)CC1 | 0.9 | 14 | 136* | 2.7 | 75
c1ccc(SCc2nc(-c3ccncc3)no2)cc1 | 0.9 | 7 | 129* | 1.9 | 11
SMILES | FLuc stim CS | FLuc inh counter | STAT1 act | NF-kB expr up | APP 5'UTR act
Cc1cc(NC(=O)CSc2nc3c(cc2C#N)CCCC3)no1 | 1.1 | -6 | 138* | 2.4 | 207*
N=c1c(C(=O)NCc2ccccc2)cc2c(=O)n3ccccc3nc2n1Cc1ccco1 | 1.1 | -6 | 99 | 12* | 16
Fc1ccccc1CSc1nc2ccccc2[nH]1 | 0.5 | 51* | 136* | 10* | 198*
Cc1ccc(C(=O)Nc2cccc(C(=O)O)c2)cc1 | 0.4 | 62* | 24 | 5.3* | -35
CCC(C(=O)NC1CCCCC1)n1c(SCc2cccc(F)c2)nc2ccncc21 (stereo unspecified) | 1 | -2 | 104 | 0.86 | 22
C/C(=N/OC(=O)c1cccc(Cl)c1)c1nccs1 | 0.5 | 55* | 103 | 1.1 | -15
CCCCN1/C(=C/c2ccc3ccccc3[n+]2CC)Sc2ccccc21 | 1 | 1 | 73 | 1.1 | 8
CCn1c(C2CCN(Cc3ccccc3)CC2)n[nH]c1=S | 1.1 | -6 | 99 | 1 | 154*
Cc1cc(C(=O)Nn2c(C3CCCCC3)nc3ccccc3c2=O)ccc1[N+](=O)[O-] | 1 | -4 | 87 | 1.1 | -2
Cc1ccc(OCc2nc3ccccc3[nH]2)cc1 | 0.1 | 88* | 147* | 1.1 | 164*
CC(=O)N1CCC(=NNc2nc3ccccc3s2)CC1 | 0.9 | 13 | 136* | 2.1 | 108
CC(C)(C)NC(=O)COC(=O)c1ccccc1OCC(=O)Nc1ccc(Br)cc1 | 0.4 | 64* | 105 | 1.1 | 11
COc1ccc(C(=O)Nc2ccccc2C(=O)N/N=C/c2cccc3ccccc23)cc1 | 0 | 97* | 65 | 4.2* | 101
Cc1cccc(NC(=O)c2n[nH]c([N+](=O)[O-])c2Br)c1C | 0.6 | 37 | 123 | 4.1* | 132
CCc1c(C)nc2ncnn2c1NCCc1ccc(OC)cc1 | 1.1 | -6 | 81 | 0.92 | -20
CCN1CCN(c2c(Cl)cccc2NC(=O)c2ccco2)CC1 | 1 | -4 | 97 | 1.5 | 8
Cc1ccc(C)c(NC(=O)c2ccc3ccccc3n2)c1 | 0.4 | 56* | 124 | 8.5* | 70
COc1ccc2nc(Nc3ccccc3OC)sc2c1 | 0.1 | 87* | 108 | 7.9* | 202*
COC(=O)c1ccc(COc2ccc(C=O)cc2OC)o1 | 0.9 | 6 | 102 | 1.4 | -2
COc1ccc(/C=C(\NC(=O)c2ccc(C)cc2)C(=O)NCC2CCCO2)cc1 (stereo unspecified) | 1 | -5 | 105 | 0.8 | -1
COc1cccc(C(=O)NCCC2=CCCCC2)c1 | 0.7 | 26 | 122 | 3.3 | 153*
CCC1(C)Cc2c(C#N)c(N)n(-c3ccccc3)c(=S)c2CO1 (stereo unspecified) | 1.1 | -5 | 101 | nt | 1
C=CC(=O)NC(NC(=O)C=C)c1ccc(Br)cc1 | 1 | -2 | 97 | 3.3* | -1
CCCOC(=O)CSc1nnc(-c2ccc(Cl)cc2Cl)o1 | 0.9 | 9 | 94 | 1.1 | -7
CC(C)C(=O)O/N=C(\N)c1ccccn1 | 1.1 | -6 | 96 | 0.83 | 13
SMILES | FLuc stim CS | FLuc inh counter | STAT1 act | NF-kB expr up | APP 5'UTR act
O=C(N/N=C/c1cn(-c2ccccc2)nc1-c1ccc2c(c1)OCCO2)c1ccncc1 | 1 | -1 | 148* | 1.9 | 133
COc1ccc(-c2cn3ccccc3n2)cc1[N+](=O)[O-] | 0.2 | 79* | 144* | 1 | 104
CNc1ncc(C(=O)c2ccccc2)s1 | 1 | -1 | 114 | 1.8 | 26
O=C(Nc1ncc(Cc2cccc(Cl)c2)s1)C1CCCO1 (stereo unspecified) | 1 | -1 | 117 | 2.2 | 52
COc1ccc(-c2cn3cc(C(F)(F)F)cc(Cl)c3n2)cc1 | 0.7 | 34 | 150* | 9* | 150*
COc1cccc(/C=C/C(=O)OC(C)C(=O)Nc2c(C)n(C)n(-c3ccccc3)c2=O)c1 (stereo unspecified) | 1 | -1 | 81 | 0.95 | 1
